49 molecules from ChEMBL document CHEMBL1240409, “Design, synthesis and evaluation of (E)-alpha-benzylthio chalcones as novel inhibitors of BCR-ABL kinase” (Bioorg Med Chem, 2010) can be followed below.

Each structure is given as a SMILES string.

In one series the test system is K562. In words: Growth inhibition of human K562 cells expressing p210Bcr/Abl after 96 hrs by trypan blue exclusion assay. The class given is functional, cell-based. As to conditions: K562, 96 h. The method in brief: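 K562 cells were kept in RPMI with 10% FBS and penicillin–streptomycin at 37 °C under 5% CO2. Cells were seeded at 1 × 10^5 cells/mL with a range of compound concentrations, using DMSO as the negative control. After 96 h, viability was counted by Trypan blue exclusion and expressed as percent of DMSO control to derive GI50.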

The next series has as its system DU-145. In words: Growth inhibition of human DU145 cells after 96 hrs by trypan blue exclusion assay. The class given is functional. As to conditions: DU-145, 96 h.
The target in a further series is Bcr/Abl fusion protein (Homo sapiens, UniProt P00519). In words: Inhibition of BCR/ABL p210 autophosphorylation in human K562 cells after 2 hrs by Western blot analysis. The class given is cell-based. (In general: A western blot detects proteins with antibodies after separation by electrophoresis.)
The nature of series [1]: Aqueous solubility of the compound. Type of series: physicochemical. As to conditions: buffer.

Sequence of Bcr/Abl fusion protein (P00519 whole entry, the tested form may be a part): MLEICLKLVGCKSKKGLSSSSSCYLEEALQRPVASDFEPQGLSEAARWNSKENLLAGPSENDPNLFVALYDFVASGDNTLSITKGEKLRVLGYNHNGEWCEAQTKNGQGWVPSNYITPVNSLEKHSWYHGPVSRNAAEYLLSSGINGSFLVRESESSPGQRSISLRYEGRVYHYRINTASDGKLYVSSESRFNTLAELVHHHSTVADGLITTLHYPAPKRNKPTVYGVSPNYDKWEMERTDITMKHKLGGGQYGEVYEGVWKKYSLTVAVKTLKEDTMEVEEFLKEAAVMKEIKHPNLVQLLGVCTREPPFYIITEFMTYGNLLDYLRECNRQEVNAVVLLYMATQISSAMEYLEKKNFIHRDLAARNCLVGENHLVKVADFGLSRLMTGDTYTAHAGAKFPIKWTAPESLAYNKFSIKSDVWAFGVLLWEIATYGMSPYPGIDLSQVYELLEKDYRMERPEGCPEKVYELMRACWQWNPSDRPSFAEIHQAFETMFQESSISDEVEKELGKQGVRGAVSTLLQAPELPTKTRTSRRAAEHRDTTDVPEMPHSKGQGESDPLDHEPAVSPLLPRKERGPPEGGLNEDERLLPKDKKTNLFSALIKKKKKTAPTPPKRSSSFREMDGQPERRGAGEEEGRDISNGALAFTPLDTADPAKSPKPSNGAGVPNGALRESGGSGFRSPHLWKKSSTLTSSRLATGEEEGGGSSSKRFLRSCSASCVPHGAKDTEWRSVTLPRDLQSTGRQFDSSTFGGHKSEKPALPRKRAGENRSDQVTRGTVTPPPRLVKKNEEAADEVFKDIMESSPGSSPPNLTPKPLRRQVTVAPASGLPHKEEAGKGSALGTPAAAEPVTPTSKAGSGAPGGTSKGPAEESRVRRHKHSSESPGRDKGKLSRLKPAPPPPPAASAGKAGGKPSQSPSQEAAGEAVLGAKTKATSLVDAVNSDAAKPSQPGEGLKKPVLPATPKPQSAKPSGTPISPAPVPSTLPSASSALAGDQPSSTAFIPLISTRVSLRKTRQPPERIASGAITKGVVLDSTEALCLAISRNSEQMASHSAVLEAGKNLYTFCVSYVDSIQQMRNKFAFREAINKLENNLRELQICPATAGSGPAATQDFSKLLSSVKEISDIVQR
Sequence of Bcr/Abl fusion protein (P11274 whole entry, further chain, the tested form may be a part): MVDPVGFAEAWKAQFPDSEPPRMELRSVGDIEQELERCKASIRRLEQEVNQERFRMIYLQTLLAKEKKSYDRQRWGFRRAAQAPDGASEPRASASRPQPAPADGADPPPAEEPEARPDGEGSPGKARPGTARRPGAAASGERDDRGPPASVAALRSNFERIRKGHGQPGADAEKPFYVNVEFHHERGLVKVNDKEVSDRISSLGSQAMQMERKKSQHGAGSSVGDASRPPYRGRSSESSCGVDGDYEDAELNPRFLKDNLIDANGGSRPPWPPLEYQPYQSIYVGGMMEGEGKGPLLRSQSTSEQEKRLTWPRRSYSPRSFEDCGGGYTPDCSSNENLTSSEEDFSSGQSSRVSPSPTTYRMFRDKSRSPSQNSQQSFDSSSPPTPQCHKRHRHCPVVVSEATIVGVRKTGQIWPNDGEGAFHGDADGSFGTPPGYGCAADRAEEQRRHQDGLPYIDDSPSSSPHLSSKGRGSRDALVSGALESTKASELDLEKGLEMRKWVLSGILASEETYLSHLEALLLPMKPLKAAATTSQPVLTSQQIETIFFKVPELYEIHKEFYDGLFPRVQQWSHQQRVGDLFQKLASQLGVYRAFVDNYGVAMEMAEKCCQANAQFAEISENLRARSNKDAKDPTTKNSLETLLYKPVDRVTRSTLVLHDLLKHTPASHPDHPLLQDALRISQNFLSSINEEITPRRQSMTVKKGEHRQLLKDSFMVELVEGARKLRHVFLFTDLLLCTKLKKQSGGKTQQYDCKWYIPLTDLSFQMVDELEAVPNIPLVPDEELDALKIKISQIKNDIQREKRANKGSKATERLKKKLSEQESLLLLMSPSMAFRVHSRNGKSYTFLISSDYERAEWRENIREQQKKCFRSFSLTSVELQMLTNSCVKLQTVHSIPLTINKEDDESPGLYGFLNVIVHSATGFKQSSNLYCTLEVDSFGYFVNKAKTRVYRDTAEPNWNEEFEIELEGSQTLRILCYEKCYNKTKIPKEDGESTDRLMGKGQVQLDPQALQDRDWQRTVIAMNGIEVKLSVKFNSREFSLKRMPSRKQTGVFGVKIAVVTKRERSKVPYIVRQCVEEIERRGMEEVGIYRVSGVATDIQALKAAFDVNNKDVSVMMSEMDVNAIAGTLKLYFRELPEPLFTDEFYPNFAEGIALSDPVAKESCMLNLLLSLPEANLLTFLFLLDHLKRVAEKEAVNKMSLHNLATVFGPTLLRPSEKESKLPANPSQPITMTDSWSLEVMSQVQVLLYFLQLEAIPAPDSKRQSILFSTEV

In the case of `O=C(O)c1ccc(C(=O)/C(=C\c2ccc(Cl)c([N+](=O)[O-])c2)SCc2ccc(F)cc2)cc1`, the results for the GI50 in the series on K562 and in the series with DU-145 were less than 1000 nM and 1000 nM, respectively. Further, the 50% inhibitory concentration (IC50) in the series with K562 amounted to 500 nM; against Bcr/Abl fusion protein, 2500 nM. The same molecule gave a solubility in series [1] of less than 1000 µg/mL.
With `COc1cc(/C=C(/SCc2ccc(Br)cc2)C(=O)c2ccc(C(=O)O)cc2)ccc1F`, the GI50 in the series on K562 and with DU-145 was 1000 nM throughout. The IC50 is 20000 nM in the series on K562 and more than 20000 nM against Bcr/Abl fusion protein. In addition, the solubility in series [1] was less than 1000 µg/mL.
Take `O=C(O)c1ccc(C(=O)/C(=C\c2ccc(F)c([N+](=O)[O-])c2)SCc2ccc(Cl)cc2)cc1`: the figures for the GI50 in the series on K562 and in the series on DU-145 were 10000 nM and 50000 nM, respectively. The results for the IC50 in the series on K562 and against Bcr/Abl fusion protein were 500 nM and 2500 nM, respectively. The molecule also came in with a solubility in series [1] of less than 1000 µg/mL.
For `O=C(O)c1ccc(C(=O)/C(=C\c2ccc(Cl)c([N+](=O)[O-])c2)SCc2ccccc2F)cc1` the same measures were less than 1000 nM, 1000 nM, 800 nM, 10000 nM and less than 1000 µg/mL.
For `O=C(O)c1ccc(C(=O)/C(=C\c2ccc([N+](=O)[O-])cc2F)SCc2ccc(Br)cc2)cc1`, the IC50 is 7500 nM in the series with K562 and more than 20000 nM against Bcr/Abl fusion protein. Moreover, the solubility in series [1] is less than 1000 µg/mL.
Regarding `O=C(O)c1ccc(C(=O)/C(=C\c2ccc(Br)c([N+](=O)[O-])c2)SCc2ccc(Cl)cc2Cl)cc1`, the 50% growth inhibitory concentration (GI50) in the series on K562 is less than 1000 nM; in the series on DU-145, 1000 nM. The IC50 with K562 turned out to be 600 nM; at Bcr/Abl fusion protein, 2500 nM. Also, the solubility in series [1] is less than 1000 µg/mL.
For `O=C(O)c1ccc(C(=O)/C(=C\c2ccc(Br)c([N+](=O)[O-])c2)SCc2ccc(Cl)cc2)cc1` the same measures were less than 1000 nM, less than 1000 nM, 600 nM, 2500 nM and less than 1000 µg/mL.
For `O=C(O)c1ccc(C(=O)/C(=C\c2ccc(Br)c([N+](=O)[O-])c2)SCc2ccc(F)cc2)cc1` the same measures were less than 1000 nM, 1000 nM, 400 nM, 15000 nM and less than 1000 µg/mL.
For `O=C(O)c1ccc(C(=O)/C(=C\c2ccc(F)c([N+](=O)[O-])c2)SCc2ccccc2)cc1`, the values for the concentration for half-maximal inhibition (IC50) with K562 and at Bcr/Abl fusion protein were 300 nM and 2500 nM, respectively. This molecule gave a solubility in series [1] of less than 1000 µg/mL.
In the case of `O=C(O)c1ccc(C(=O)/C(=C\c2ccc(Cl)c([N+](=O)[O-])c2)SCc2ccc(Br)cc2)cc1`, the GI50 turned out to be 1000 nM with K562 and 500 nM with DU-145. Also, the values for the IC50 with K562 and against Bcr/Abl fusion protein were 700 nM and 10000 nM, respectively. In series [1], this molecule yielded a solubility of less than 1000 µg/mL.
`O=C(/C(=C\c1ccc(F)c([N+](=O)[O-])c1)SCc1ccc(F)cc1)c1ccc(F)cc1`: the GI50 with K562 was less than 1000 nM; with DU-145, 1000 nM. Also, the figures for the IC50 in the series on K562 and against Bcr/Abl fusion protein were 600 nM and 2500 nM, respectively. For the same molecule, in series [1], the solubility is less than 1000 µg/mL.
For `O=C(O)c1ccc(C(=O)/C(=C\c2ccc(Cl)c([N+](=O)[O-])c2)SCc2ccc(Cl)cc2)cc1` the same measures were less than 1000 nM, 1000 nM, 500 nM, 10000 nM and less than 1000 µg/mL.
Turning to `O=C(O)c1ccc(C(=O)/C(=C\c2ccc(F)c([N+](=O)[O-])c2)[S+]([O-])Cc2ccc(Br)cc2)cc1` (centres undefined), the IC50 in the series with K562 is 75000 nM; against Bcr/Abl fusion protein it was more than 20000 nM. The solubility in series [1] is less than 1000 µg/mL.
In the case of `O=C(O)c1ccc(C(=O)/C(=C\c2ccc(F)c([N+](=O)[O-])c2)SCc2ccc(Cl)cc2Cl)cc1`, the GI50 in the series on K562 was less than 1000 nM; in the series with DU-145, 1000 nM. Further, the IC50 was 400 nM in the series with K562 and 2500 nM against Bcr/Abl fusion protein. In series [1], the solubility was less than 1000 µg/mL.
`O=C(O)c1ccc(C(=O)/C(=C\c2ccc(F)c([N+](=O)[O-])c2)Sc2ccc(Br)cc2)cc1`: the IC50 amounted to 1500 nM with K562 and 20000 nM against Bcr/Abl fusion protein. In series [1], the solubility is less than 1000 µg/mL.
For `O=C(O)c1ccc(C(=O)/C(=C\c2ccc(F)c([N+](=O)[O-])c2)S(=O)(=O)Cc2ccc(Br)cc2)cc1` the same measures were 5000 nM, more than 20000 nM and less than 1000 µg/mL.
For `O=C(O)c1ccc(C(=O)/C(=C\c2ccc([N+](=O)[O-])c(F)c2)SCc2ccc(Br)cc2)cc1` the same measures were 5000 nM, more than 20000 nM and less than 1000 µg/mL.
With `O=C(O)c1ccc(C(=O)/C(=C\c2ccc(F)cc2[N+](=O)[O-])SCc2ccc(Br)cc2)cc1`, the concentration for half-maximal inhibition (IC50) was 20000 nM with K562 and more than 20000 nM against Bcr/Abl fusion protein. In addition, in series [1], the solubility was less than 1000 µg/mL.
As to `COc1cc(OC)c(/C=C(/SCc2ccc(Cl)c(Cl)c2)C(=O)c2ccc(Cl)cc2)c(OC)c1`, the GI50 in the series with K562 and with DU-145 was 10000 nM each time.
On to `COc1cc(C(=O)/C(=C\c2ccc(O)c([N+](=O)[O-])c2)SCc2ccc(Br)cc2)cc(OC)c1OC`, for which the GI50 in the series with K562 and with DU-145 was 1000 nM throughout.
Regarding `O=C(/C(=C\c1cc(Cl)cc(Cl)c1Cl)S(=O)(=O)Cc1ccc(Cl)cc1)c1ccc(Br)cc1`, the GI50 in the series with K562 and in the series with DU-145 was 1000 nM throughout.
On to `O=C(/C(=C\c1ccc(O)cc1)S(=O)(=O)Cc1ccc(Cl)c(Cl)c1)c1ccc(Cl)cc1`, for which the 50% growth inhibitory concentration (GI50) in the series on K562 and in the series on DU-145 was 10000 nM each time.
In the case of `Cc1ccc(CS/C(=C/c2ccccc2OCc2ccccc2)C(=O)c2ccc(Cl)cc2)cc1`, the GI50 with K562 and in the series on DU-145 was 1000 nM in each case.
Consider `O=C(/C(=C\c1ccc(F)cc1F)Sc1ccc(Br)cc1)c1ccc(Br)cc1`, for which the GI50 with K562 and in the series on DU-145 was 1000 nM in each case.
In the case of `O=C(/C(=C\c1ccc(-c2ccccc2)s1)SCc1ccc(F)cc1)c1ccc(Br)cc1`, the GI50 in the series with K562 is 50000 nM; in the series on DU-145, more than 100000 nM.
For `Cc1ccc(S(=O)(=O)/C(=C/c2c[nH]c3ccccc23)C(=O)c2ccc(Br)cc2)cc1` the same measures were 10000 nM and 10000 nM.
For `O=C(/C(=C\c1ccc(O)cc1)SCc1ccc(Cl)cc1)c1ccc(Br)cc1` the same measures were 1000 nM and 10000 nM.
For `COc1cc(OC)c(/C=C(/SCc2ccc(F)cc2)C(=O)c2ccc(Cl)cc2)c(OC)c1` the same measures were 10000 nM and 10000 nM.
As to `O=C(/C(=C\c1ccc(OCc2ccccc2)cc1)SCc1ccc(Cl)cc1Cl)c1ccc(Cl)cc1`, the GI50 in the series on K562 and in the series on DU-145 was 1000 nM in each case.
As for `CN1CCN(c2ccc(/C=C(/SCc3ccc(Br)cc3)C(=O)c3ccc(C(=O)O)cc3)cc2[N+](=O)[O-])CC1`, the 50% growth inhibitory concentration (GI50) with K562 was found to be 1000 nM; with DU-145, 10000 nM.
For `Cc1ccc(S/C(=C/c2sccc2C)C(=O)c2ccc(Br)cc2)cc1` the same measures were 50000 nM and 50000 nM.
For `COc1ccccc1/C=C(/SCc1ccc(C)cc1)C(=O)c1ccc(Cl)cc1` the same measures were 10000 nM and 10000 nM.
For `Cc1ccc(S(=O)(=O)/C(=C/c2c[nH]c3ccc(Cl)cc23)C(=O)c2ccc(Br)cc2)cc1` the same measures were 10000 nM and 10000 nM.
Turning to `CN(C)c1ccc(/C=C(/SCc2ccc(Cl)cc2)C(=O)c2ccc(Cl)cc2)cc1`, the GI50 is 10000 nM in the series on K562 and more than 100000 nM in the series on DU-145.
For `O=C(/C(=C\c1csc([N+](=O)[O-])c1)S(=O)(=O)c1ccc(Br)cc1)c1ccc(Br)cc1` the same measures were 1000 nM and 1000 nM.
Take `O=C(/C(=C\c1ccc(F)c([N+](=O)[O-])c1)S(=O)(=O)c1ccc(Br)cc1)c1ccc(Br)cc1`: the GI50 in the series on K562 was found to be 10000 nM; in the series on DU-145, 25000 nM.
For `COc1ccc(/C=C(/SCc2ccc(Cl)cc2)C(=O)c2ccc(Cl)cc2)cc1` the same measures were 1000 nM and 10000 nM.
For `CCOc1ccc(/C=C(/SCc2ccc(F)cc2)C(=O)c2ccc(Br)cc2)cc1OC` the same measures were 1000 nM and 50000 nM.
On to `O=C(O)c1ccc(C(=O)/C(=C\c2cc([N+](=O)[O-])ccc2F)SCc2ccc(Br)cc2)cc1`, for which the IC50 with K562 was 7500 nM; at Bcr/Abl fusion protein, more than 20000 nM. The solubility in series [1] is less than 1000 µg/mL.
As for `CC(=O)c1ccc(/C=C(/Sc2ccc(C)cc2)C(=O)c2ccc(Br)cc2)cc1`, the 50% growth inhibitory concentration (GI50) with K562 and with DU-145 was 50000 nM each time.
`O=C(/C(=C\c1c[nH]c2ccccc12)Sc1ccc(Br)cc1)c1ccc(Br)cc1`: the GI50 in the series with K562 and in the series on DU-145 was 1000 nM in each case.
Turning to `O=C(/C(=C\c1ccc(O)c([N+](=O)[O-])c1)SCc1ccc(Br)cc1)c1ccc(Br)cc1`, the GI50 in the series on K562 and with DU-145 was 10000 nM throughout.
In the case of `CN(C)c1ccc(/C=C(/SCc2ccc(Cl)cc2)C(=O)c2ccc([N+](=O)[O-])cc2)cc1`, the GI50 in the series with K562 is 50000 nM; with DU-145 it was more than 100000 nM.
Take `O=C(/C(=C\c1ccc(Br)cc1)SCc1ccc(F)cc1)c1ccc(Br)cc1`: the GI50 in the series on K562 was 1000 nM; with DU-145, 25000 nM.
For `Cc1ccc(/C=C(/Sc2ccc(F)cc2)C(=O)c2ccc(Cl)cc2)s1` the same measures were 25000 nM and 25000 nM.
For `Cc1ccc(CS/C(=C/c2ccccc2F)C(=O)c2ccc(Br)cc2)cc1` the same measures were 1000 nM and 10000 nM.
Consider `COc1ccc(OC)c(/C=C(/SCc2ccc(Cl)c(Cl)c2)C(=O)c2ccc(Cl)cc2)c1`, for which the GI50 in the series with K562 and with DU-145 was 10000 nM in each case.
For `O=C(O)c1cc(/C=C(\C(=O)c2c(F)c(F)c(F)c(F)c2F)S(=O)(=O)c2ccc(Br)cc2)ccc1O`, the GI50 with K562 and in the series with DU-145 was more than 100000 nM each time.
With `Cc1ccc(S(=O)(=O)/C(=C/c2c(O)cc(O)cc2O)C(=O)c2ccc(Br)cc2)cc1`, the GI50 in the series on K562 and in the series on DU-145 was more than 100000 nM throughout.

Usually GI50 stands for the concentration at which growth is held to half of that of the control. As usually defined, the IC50 is the midpoint of a concentration-inhibition curve. As usually defined, the solubility is the concentration that dissolves in the medium under given conditions. Read a high solubility as a readily soluble substance.
